pEC50, pIC50: −log10 of the molar value.

Test [1] has as its system MDA-MB-435. The test can be described thus: Antiproliferative activity against human MDA-MB-435 cells after 48 hrs by SRB assay. The format is functional, cell-based. As to conditions: MDA-MB-435, 48 h; for pIC50: read-out: IC50; for IC50: read-out: Log IC50 (converted). A general note: The SRB assay estimates cell density from bound dye.
A short description of test [2]: Inhibition of tubulin polymerization in rat A10 cells after 18 hrs by indirect immunofluorescence technique. Format: cell-based. Put shortly: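 A-10 cells were exposed to a range of concentrations for 18 hr, fixed, and stained with a β-tubulin antibody for microtubules and with DAPI for DNA. Percent microtubule loss was scored visually at each concentration, averaged over 3 independent experiments, and plotted against concentration to calculate EC50.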

For orientation: pIC50 means the IC50 on a negative log10 scale, so that one unit is a factor of ten. By IC50 is commonly meant the concentration that gives 50% inhibition. What is called pEC50 is −log10 of the EC50, conventionally taken in molar units. Regarding `CCOC(=O)c1[nH]c(Br)c(-c2cccc(OC)c2)c1Br`, in test [1], the negative-log IC50 (pIC50) is 6.56 and the concentration for half-maximal inhibition (IC50) was 0.282 µM. The compound further gave a pEC50 in test [2] of 5.62.

With `COC(=O)c1c(-c2ccc(OC)c(OC)c2)c(-c2ccc(OC)c(OC)c2)cn1CCc1ccc(OC)c(OC)c1`, in test [1], the negative logarithm of the IC50 (pIC50) is 5.00 and the half-maximal inhibitory concentration (IC50) is 10 µM. Moreover, the pEC50 in test [2] is less than 4.30.

Take `CCOC(=O)c1cc(-c2ccc(OC)cc2)c(C(=O)c2ccc(OC)cc2)[nH]1`: in test [1], the pIC50 is 5.59 and the IC50 was 2.63 µM. The pEC50 in test [2] is less than 4.30.

Turning to `CCOC(=O)c1[nH]c(C(=O)c2ccc(OC)cc2)c(-c2ccc(OC)cc2)c1Br`, in test [1], the pIC50 is 5.72 and the IC50 is 1.91 µM. In addition, the negative-log EC50 (pEC50) in test [2] is less than 4.30.

For the compound `CCOC(=O)c1c[nH]c(C(=O)c2ccc(OC)cc2)c1-c1ccc(OC)cc1`, in test [1], the pIC50 is 5.00 and the IC50 was 10 µM. This compound had a pEC50 in test [2] of less than 4.30.

Turning to `CCOC(=O)c1[nH]c(Br)c(-c2ccc(Cl)cc2)c1Br`, in test [1], the pIC50 was 6.04 and the IC50 is 0.912 µM. The compound further had a negative-log EC50 (pEC50) in test [2] of less than 4.30.

As for `CCOC(=O)c1[nH]c(Br)c(-c2ccc(OC)cc2)c1Br`, in test [1], the pIC50 was 6.44 and the IC50 was 0.363 µM. Besides, the negative-log EC50 (pEC50) in test [2] is 5.29.

With `CCOC(=O)c1[nH]c(Br)c(-c2ccc3ccccc3c2)c1Br`, in test [1], the pIC50 was 5.85 and the IC50 is 1.41 µM. Further, in test [2], the negative-log EC50 (pEC50) is 5.12.

On to `CCOC(=O)c1[nH]c(Br)c(-c2ccc(Br)cc2)c1Br`, for which, in test [1], the negative logarithm of the IC50 (pIC50) is 6.51 and the concentration for half-maximal inhibition (IC50) was 0.309 µM. Also, in test [2], the negative logarithm of the EC50 (pEC50) is less than 4.30.

On to `CCOC(=O)c1[nH]c(C(=O)c2ccc(OC)cc2)c(-c2ccc(OC)cc2)c1-c1ccc(OC)cc1`, for which, in test [1], the pIC50 is 5.38 and the IC50 is 4.27 µM. In test [2], this compound had a negative logarithm of the EC50 (pEC50) of less than 4.30.

Turning to `CCOC(=O)c1[nH]c(Br)c(-c2ccccc2)c1Br`, in test [1], the negative-log IC50 (pIC50) is 5.00 and the 50% inhibitory concentration (IC50) is 10 µM. For the same compound, the pEC50 in test [2] was less than 4.30.

As for `COc1ccc(C(=O)c2[nH]c(C(=O)c3ccc(OC)cc3)c(-c3ccc(OC)cc3)c2-c2ccc(OC)cc2)cc1`, in test [1], the pIC50 was less than 4.70 and the IC50 is 200 µM. In test [2], this compound showed a pEC50 of less than 4.30.

For `CCOC(=O)c1[nH]c(Br)c(-c2ccc(C)cc2)c1Br`, in test [1], the pIC50 is 5.66 and the IC50 was 2 µM. For the same compound, the pEC50 in test [2] is less than 4.30.

As for `CCOC(=O)c1cc(-c2ccc(OC)cc2)c(Cl)[nH]1`, in test [1], the negative logarithm of the IC50 (pIC50) was 5.30 and the IC50 is 5.01 µM. In addition, the pEC50 in test [2] is less than 4.30.

With `CCOC(=O)c1[nH]c(Br)c(-c2ccc(OC)c(OC)c2)c1Br`, in test [1], the half-maximal inhibitory concentration (IC50) was 0.0182 µM.

As to `COc1cc2c(c(OC)c1OC)-c1ccc(OC)c(=O)cc1C(NC(=O)CS)CC2` (centres undefined), in test [1], the negative-log IC50 (pIC50) is 5.70 and the half-maximal inhibitory concentration (IC50) was 2 µM.

Regarding `CCOC(=O)c1[nH]c(Br)c(-c2cc(OC)c(OC)c(OC)c2)c1Br`, in test [1], the pIC50 is 4.89 and the half-maximal inhibitory concentration (IC50) was 12.9 µM. For the same compound, the pEC50 in test [2] was less than 4.30.

Consider `CCOC(=O)c1[nH]c(Br)c(-c2cc(OC)c(OC)cc2Br)c1Br`, for which, in test [1], the pIC50 was 5.96 and the IC50 was 1.12 µM. Further, in test [2], the pEC50 is 5.15.

`CCOC(=O)c1[nH]cc(-c2ccc(OC)cc2)c1-c1ccc(OC)cc1`: in test [1], the pIC50 was less than 5.00 and the IC50 is 100 µM. In test [2], this compound gave a negative logarithm of the EC50 (pEC50) of less than 4.30.

(Values after ChEMBL document CHEMBL1144660, “Docking and hydropathic scoring of polysubstituted pyrrole compounds with antitubulin activity” (Bioorg Med Chem, 2008).)
